ChEMBL document CHEMBL1821604, “Anticancer activity and cDNA microarray studies of a (RS)-1,2,3,5-tetrahydro-4,1-benzoxazepine-3-yl]-6-chloro-9H-purine, and an acyclic (RS)-O,N-acetalic 6-chloro-7H-purine” (Eur J Med Chem, 2011)

What was measured:
Assay type in all cases: functional
MCF7 [1] = experiment: Down regulation of KIAA1533 gene expression in human MCF7 cells at IC50 after 48 hrs by cDNA microarray technique relative to control
Procedure, shortened: (§1)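 Cells (8 × 10⁶) were cultured in DMEM with 10% heat-inactivated FBS at 37 °C under 5% CO₂. They were exposed for 48 h to compound at its IC₅₀, with DMSO-treated parallel cultures as controls (final DMSO ≤0.1% v/v). Total RNA was isolated by trizol/chloroform phase separation, RNeasy column cleanup and on-column DNase, then quantified by OD260/OD280. Expression was profiled by cDNA microarray relative to control.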

MCF7 [2] = experiment: Down regulation of HLA-DOB gene expression in human MCF7 cells at IC50 after 48 hrs by cDNA microarray technique relative to control; procedure, shortened: as §1
MCF7 [3] = experiment: Down regulation of SLC16A7 gene expression in human MCF7 cells at IC50 after 48 hrs by cDNA microarray technique relative to control
HT-29 [4] = experiment: Upregulation of LOC283385 gene expression in human HT-29 cells at IC50 after 48 hrs by cDNA microarray technique relative to control
HT-29 [5] = experiment: Upregulation of IMP-1 gene expression in human HT-29 cells at IC50 after 48 hrs by cDNA microarray technique relative to control
MCF7 [6] = experiment: Down regulation of EFHC2 gene expression in human MCF7 cells at IC50 after 48 hrs by cDNA microarray technique relative to control; procedure, shortened: as §1
MCF7 [7] = experiment: Down regulation of P53AIP1 gene expression in human MCF7 cells at IC50 after 48 hrs by cDNA microarray technique relative to control
HT-29 [8] = experiment: Down regulation of HAS2 gene expression in human HT-29 cells at IC50 after 48 hrs by cDNA microarray technique relative to control; procedure, shortened: as §1
HT-29 [9] = experiment: Down regulation of MGC35130 gene expression in human HT-29 cells at IC50 after 48 hrs by cDNA microarray technique relative to control
HT-29 [10] = experiment: Down regulation of CDH4 gene expression in human HT-29 cells at IC50 after 48 hrs by cDNA microarray technique relative to control
Procedure, shortened: (§2)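 8 × 10⁶ cells exposed 48 h to compound at its IC50 concentration; total RNA isolated with trizol/chloroform and RNeasy columns including on-column DNase step; RNA quantified by OD 260/280; DMSO-treated cultures as control.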

HT-29 [11] = experiment: Down regulation of DNAJC5B gene expression in human HT-29 cells at IC50 after 48 hrs by cDNA microarray technique relative to control; procedure, shortened: as §1
MCF7 [12] = experiment: Upregulation of NRTN gene expression in human MCF7 cells at IC50 after 48 hrs by cDNA microarray technique relative to control
HT-29 [13] = experiment: Down regulation of SLC28A2 gene expression in human HT-29 cells at IC50 after 48 hrs by cDNA microarray technique relative to control
MCF7 [14] = experiment: Upregulation of ERG gene expression in human MCF7 cells at IC50 after 48 hrs by cDNA microarray technique relative to control
MCF7 [15] = experiment: Down regulation of ZNF189 gene expression in human MCF7 cells at IC50 after 48 hrs by cDNA microarray technique relative to control
HT-29 [16] = experiment: Down regulation of BENE gene expression in human HT-29 cells at IC50 after 48 hrs by cDNA microarray technique relative to control; procedure, shortened: as §2
HT-29 [17] = experiment: Down regulation of DNAJC7 gene expression in human HT-29 cells at IC50 after 48 hrs by cDNA microarray technique relative to control; procedure, shortened: as §1
HT-29 [18] = experiment: Down regulation of ZNF482 gene expression in human HT-29 cells at IC50 after 48 hrs by cDNA microarray technique relative to control
HT-29 [19] = experiment: Down regulation of DRD5 gene expression in human HT-29 cells at IC50 after 48 hrs by cDNA microarray technique relative to control; procedure, shortened: as §1
HT-29 [20] = experiment: Down regulation of HUS1B gene expression in human HT-29 cells at IC50 after 48 hrs by cDNA microarray technique relative to control; procedure, shortened: as §1
HT-29 [21] = experiment: Down regulation of PCSK9 gene expression in human HT-29 cells at IC50 after 48 hrs by cDNA microarray technique relative to control
HT-29 [22] = experiment: Down regulation of PYCRL gene expression in human HT-29 cells at IC50 after 48 hrs by cDNA microarray technique relative to control
HT-29 [23] = experiment: Down regulation of HNRPAB gene expression in human HT-29 cells at IC50 after 48 hrs by cDNA microarray technique relative to control; procedure, shortened: as §1
MCF7 [24] = experiment: Upregulation of ZNF505 gene expression in human MCF7 cells at IC50 after 48 hrs by cDNA microarray technique relative to control
MCF7 [25] = experiment: Upregulation of FLJ14075 gene expression in human MCF7 cells at IC50 after 48 hrs by cDNA microarray technique relative to control
MCF7 [26] = experiment: Upregulation of CD1B gene expression in human MCF7 cells at IC50 after 48 hrs by cDNA microarray technique relative to control
MCF7 [27] = experiment: Upregulation of ATP12A gene expression in human MCF7 cells at IC50 after 48 hrs by cDNA microarray technique relative to control
MCF7 [28] = experiment: Down regulation of TDGF1 gene expression in human MCF7 cells at IC50 after 48 hrs by cDNA microarray technique relative to control
MCF7 [29] = experiment: Down regulation of SPINK2 gene expression in human MCF7 cells at IC50 after 48 hrs by cDNA microarray technique relative to control
HT-29 [30] = experiment: Upregulation of LAMP3 gene expression in human HT-29 cells at IC50 after 48 hrs by cDNA microarray technique relative to control
HT-29 [31] = experiment: Down regulation of RALGDS gene expression in human HT-29 cells at IC50 after 48 hrs by cDNA microarray technique relative to control
HT-29 [32] = experiment: Down regulation of DKFZp451J0118 gene expression in human HT-29 cells at IC50 after 48 hrs by cDNA microarray technique relative to control; procedure, shortened: as §2
HT-29 [33] = experiment: Down regulation of VPS18 gene expression in human HT-29 cells at IC50 after 48 hrs by cDNA microarray technique relative to control
HT-29 [34] = experiment: Down regulation of GBGT1 gene expression in human HT-29 cells at IC50 after 48 hrs by cDNA microarray technique relative to control; procedure, shortened: as §1
HT-29 [35] = experiment: Down regulation of ARPC4 gene expression in human HT-29 cells at IC50 after 48 hrs by cDNA microarray technique relative to control; procedure, shortened: as §2
HT-29 [36] = experiment: Down regulation of RXRB gene expression in human HT-29 cells at IC50 after 48 hrs by cDNA microarray technique relative to control
HT-29 [37] = experiment: Down regulation of PLCB4 gene expression in human HT-29 cells at IC50 after 48 hrs by cDNA microarray technique relative to control
HT-29 [38] = experiment: Down regulation of CARHSP1 gene expression in human HT-29 cells at IC50 after 48 hrs by cDNA microarray technique relative to control; procedure, shortened: as §2

COC(CN(c1ccccc1CO)S(=O)(=O)c1ccccc1[N+](=O)[O-])n1cnc2ncnc(Cl)c21 (racemic)
fold change (FC) (MCF7 [1]): -2.09 | fold change (FC) (MCF7 [2]): -2.26 | fold change (FC) (MCF7 [3]): -2.27 | fold change (FC) (HT-29 [4]): 4.37 | fold change (FC) (HT-29 [5]): 2.88 | fold change (FC) (MCF7 [6]): -2.27 | fold change (FC) (MCF7 [7]): -2.4 | fold change (FC) (HT-29 [8]): -2.01 | fold change (FC) (HT-29 [9]): -2.05 | fold change (FC) (HT-29 [10]): -2.22 | fold change (FC) (HT-29 [11]): -2.49 | fold change (FC) (MCF7 [12]): 4.22 | fold change (FC) (HT-29 [13]): -3.32 | fold change (FC) (MCF7 [14]): 2 | fold change (FC) (MCF7 [15]): -2.17

O=C(OCC1c2ccccc2-c2ccccc21)N1CC(n2cnc3c(Cl)ncnc32)OCc2ccccc21 (racemic)
fold change (FC) (HT-29 [16]): -2.14 | fold change (FC) (HT-29 [17]): -2.2 | fold change (FC) (HT-29 [18]): -2.28 | fold change (FC) (HT-29 [19]): -2.3 | fold change (FC) (HT-29 [20]): -2.3 | fold change (FC) (HT-29 [21]): -2.32 | fold change (FC) (HT-29 [22]): -2.36 | fold change (FC) (HT-29 [23]): -2.45 | fold change (FC) (MCF7 [24]): 5.62 | fold change (FC) (MCF7 [25]): 4.84 | fold change (FC) (MCF7 [26]): 2.31 | fold change (FC) (MCF7 [27]): 2.05 | fold change (FC) (MCF7 [28]): -3 | fold change (FC) (MCF7 [29]): -3.01 | fold change (FC) (HT-29 [30]): 2.91 | fold change (FC) (HT-29 [31]): -2.01 | fold change (FC) (HT-29 [32]): -2.03 | fold change (FC) (HT-29 [33]): -2.04 | fold change (FC) (HT-29 [34]): -2.07 | fold change (FC) (HT-29 [35]): -2.07 | fold change (FC) (HT-29 [36]): -2.1 | fold change (FC) (HT-29 [37]): -2.11 | fold change (FC) (HT-29 [38]): -2.12
